# Compound activity from PubChem.
# Only some compounds are listed: those with a hit (about 9.6% of all), similar ones and a draw of the others.
# MT stabilize HCS: stabilizes microtubules in HeLa cells | % tubulin-high responders, % at 10 µM | AID 2205 | 200,000 compounds, 0.83% hits | HeLa tubulin immunostaining HCS, 24 h; share of cells brighter than vehicle mean+2SD;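 active = plate Z-score above 3 for both tubulin-high and condensed-nucleus cell shares, with cell loss under 80%, at 10 µM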;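 note: anti alpha tubulin signal scored within the nucleus-defined area of each cell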
# bCat nuc transl: alters nuclear translocation of beta-catenin in HeLa cells; 190,000 compounds, 0.3% hits; nuclear translocation activity, % at 5 µM; immunofluorescence imaging;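 active = nuclear translocation activity above 50% at 5 µM, with a well cell count of 50 or more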;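 note: per-cell ratio of nuclear to cytoplasmic median beta-catenin stain intensity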
#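 Test system: human HeLa cells, native beta-catenin. Compound dosing: 5 µM primary single dose, 0.1% DMSO, 0.02–20 µM confirmation series. Incubation: compound exposure 24 h at 37°C. Detection: beta-catenin immunostaining with DAPI counterstain, 20x imaging, 6 fields/well. Read-out basis: Nuclear/cytoplasmic beta-catenin signal ratio, % activation.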
# BaF3 tox: parental Ba/F3 viability inhibition as JAK2V617F counter-screen; CellTiter-Glo ATP luminescence; inhibition, % at 5.6 µM; 220,000 compounds, 1.1% hits; AID 1486;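 active = inhibition above a per-campaign cutoff, the mean inhibition of all tested compounds plus 3 SD, cut at about 27% in these data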
# APP 5UTR inh: APP translation inhibition | AID 1285 | inhibition, % at 2 µM | 190,000 compounds, 0.82% hits | SH-SY5Y APP 5'UTR-luciferase reporter, luminescence;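 active = inhibition above a set limit, derived from the sample mean plus 3 SD, cut at about 45% in these data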
# L major viab: reduces viability of Leishmania major promastigotes; resazurin fluorescence viability; inhibition, % at 10 µM; 200,000 compounds, 9% hits; AID 1063; in the data active = inhibition above about 50%;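 note: promastigotes grown with compound for 44 hours at 28 °C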
# Ba/F3 V617F tox: lowers viability of Ba/F3 cells expressing EpoR and JAK2V617F. 220,000 compounds, 1.1% hits. inhibition, % at 5.6 µM. ATP luminescence;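 active = inhibition above the campaign mean plus 3 SD over all tested compounds, cut at about 24% in these data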;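 note: cytokine-independent growth of Ba/F3 cells driven by EpoR plus mutant JAK2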
# Numbers stand for hits; . = inactive; / = no result given.
SMILES,MT stabilize HCS,bCat nuc transl,BaF3 tox,APP 5UTR inh,L major viab,Ba/F3 V617F tox
CN1CCN(CCCNC(=O)c2ccc(CSCc3cccc(Cl)c3)o2)CC1,.,.,.,.,99,.
O=C(NCc1ccc2c(c1)OCO2)c1ccc(COc2cc(Cl)ccc2Cl)o1,.,.,.,/,.,.
COc1ccc(/C=C/C(=O)c2ccc(O)cc2)cc1CN1CCOCC1,.,.,.,.,98,.
COc1cc(/C=N/N=C(N)N)ccc1OCc1ccccc1Cl,.,.,.,.,101,.
CCc1ccc(/C=C2\SC(=S)N(CCC(=O)N3CCN(C)CC3)C2=O)cc1,.,.,.,.,99,.
Cc1c(NC(=O)c2cccs2)c(=O)n(-c2ccccc2)n1C,.,.,.,.,.,.
COc1ccc(Oc2coc3c(CN4CCOCC4)c(O)ccc3c2=O)cc1,.,/,.,/,.,.
c1ccc(-c2nnc(CSc3nc4ccccc4[nH]3)o2)cc1,.,.,.,.,.,.
Cc1c(NC=C(C#N)C#N)c(=O)n(-c2ccccc2)n1C,.,.,.,.,.,.
CC(O)CNc1nc2ccccc2n1CC(=O)N1CCN(Cc2ccccc2)CC1 (centres undefined),.,.,.,.,.,.
CCO[C@H]1OC(C(=O)NCc2nc3ccccc3[nH]2)=C[C@@H](C2CC2)[C@@H]1CCCO,22,122,73,86,.,74
Cc1cc(NC(=O)/C=C/C(=O)N(CC(=O)NC2CCCC2)c2cccc3ccccc23)no1,.,.,.,.,95.7,.
COc1cc(OC)c2c(c1)S(=O)(=O)C(c1ccccc1)=C2N,.,.,.,.,.,.
COc1ccc(CN=C2NN=C(c3cccc(OC)c3)CS2)cc1,.,.,.,.,87,.
C=CCNC(=S)Nc1cccc(N)c1,.,.,.,.,.,.
CC(C)C(=O)Nc1ncc(C(F)(F)F)cc1Cl,.,.,.,.,.,.
COc1ccc(CCNC(=O)C2CCCN(c3ncccn3)C2)cc1 (centres undefined),.,.,.,.,.,.
S=C1N(c2ccccc2)CN(CCN2CCOCC2)CN1c1ccccc1,/,.,.,/,/,.
Cc1cc2oc(=O)cc(CN3CCc4ccccc43)c2cc1Cl,.,.,.,.,.,.
Cc1cccc(Nc2nnc(SCC(=O)NCc3cccs3)s2)c1C,.,.,.,.,58,.
Cc1ccc(OCCOCCN2CCCCC2)c([N+](=O)[O-])c1,.,.,.,.,70.3,.
CC[n+]1c(/C=C2/C=C(C)CC(C)C2)sc2ccccc21 (centres undefined),.,.,55,.,100,60
CN(C)CCOc1ccc2c(c1)Sc1ccccc1CC2=O,.,/,.,.,100.2,.
CCCCC(=O)NC(c1ccccc1OC)c1ccc2cccnc2c1O (centres undefined),/,.,38,/,/,47
CN(C(=S)NC(=O)c1ccc(Br)o1)c1ccccc1,.,.,.,.,.,.
SMILES,MT stabilize HCS,bCat nuc transl,BaF3 tox,APP 5UTR inh,L major viab,Ba/F3 V617F tox
CCOC(=O)COc1ccc(S(=O)(=O)NCc2ccncc2)cc1,.,.,.,.,.,.
O=C(CSc1nnc2c(n1)[nH]c1ccccc12)OCc1ccccc1,.,.,.,.,79,.
C=CCn1cc(C(=O)NCCCOCC)c(=O)c2cc(S(=O)(=O)N(CC)CC)ccc21,.,.,.,.,.,.
COc1cc(CO)c(Br)cc1OCC(=O)Nc1ccccc1C,.,.,.,.,.,.
O=C(Nc1cccc(Cl)c1)c1ccc(-n2cncn2)c([N+](=O)[O-])c1,.,.,.,.,.,.
CC(=O)NS(=O)(=O)c1ccc(NC(=O)C2c3ccccc3Oc3ccccc32)cc1,.,.,.,.,.,.
NNC(=O)c1cccc(S(=O)(=O)Nc2cccc(C(F)(F)F)c2)c1,/,.,.,/,/,.
Fc1ccccc1OCCCN1CCOCC1,.,.,.,.,51,.
COc1ccc(CC(=O)Nc2nc3ccc(F)cc3s2)cc1S(=O)(=O)N1CCOCC1,.,.,.,.,90,.
Brc1ccccc1OCCCCCN1CCCC1,.,.,.,.,97.5,.
Cc1cccc2sc(N(CCCN(C)C)C(=O)c3nc4ccccc4s3)nc12,.,/,.,.,77.7,.
Cc1cccc(C)c1NC(=O)C(C)c1ccc(-c2ccccc2)c(F)c1 (centres undefined),.,.,.,.,99.8,.
CCOc1ccccc1-n1c(COc2ccc(C)cc2)nnc1SCC(N)=O,.,.,.,.,.,.
CCOc1ccc(/C=N/NC(=O)c2c(C)n(C)c3ccc(OC)cc23)cc1,16.6,.,.,.,.,.
CN(C)C(=S)SCC(=O)Nc1cccc(C(F)(F)F)c1,.,.,.,.,.,.
Cc1cc(C(=O)COC(=O)CC2Sc3ccccc3NC2=O)c(C)n1-c1cccc(C(F)(F)F)c1 (centres undefined),.,/,.,.,97,.
CCN(CC)Cc1c(NC(=O)c2ccccc2)sc(C)c1C,.,/,.,.,.,.
CC(C)CCOc1ccc(C2CC(=O)N(C)C2=O)cc1 (centres undefined),.,.,.,.,.,.
O=C(NC(=C(Cl)Cl)S(=O)(=O)c1ccc(Cl)cc1)c1ccccc1,/,.,.,/,/,.
CCC(C)c1ccccc1NC(=O)COC(=O)CCc1cc(OC)c(OC)c(OC)c1 (centres undefined),.,.,.,.,51,.
COc1cccc(-c2nnc(NC(=O)c3ccc(S(=O)(=O)N4CCOCC4)cc3)o2)c1,.,.,.,.,96,.
O=C(N/N=C/C1CC=CCC1)c1cc(-c2cccnc2)nc2ccccc12 (centres undefined),.,.,.,.,.,.
Cc1ccc(-c2csc3ncnc(SCC(=O)Nc4nnc(C)s4)c23)cc1,.,.,.,.,.,.
COc1ccc(C(=O)NC(=S)NCCc2ccccc2)cc1,.,.,.,.,.,.
COCCNC(=O)c1ccccc1NC(=O)CSc1ccc(C)cc1,.,.,.,.,.,.
SMILES,MT stabilize HCS,bCat nuc transl,BaF3 tox,APP 5UTR inh,L major viab,Ba/F3 V617F tox
COc1cccc(C(=O)NCC2CCN(c3ccc(S(=O)(=O)N4CCOCC4)cc3)CC2)c1,.,.,.,.,64,.
O=C(Cn1c(C(=O)N2CCc3ccccc3C2)cc2sccc21)c1ccccc1,.,.,.,.,60.9,.
COc1ccccc1N1CCN(C(=S)Nc2ccc3nc(N4CCOCC4)cc(C)c3c2)CC1,.,.,.,.,53,.
O=C(NCCCN1CCOCC1)c1sc2cc(Cl)ccc2c1Cl,.,.,.,.,92,.
O=C(CNCc1cccc2ccccc12)Nc1ccccc1[N+](=O)[O-],.,.,.,.,.,.
COc1ccccc1NC(=S)N(CCc1nc2cc(C)c(C)cc2[nH]1)Cc1cccnc1,.,/,.,.,57,.
O=C(c1ccc(Cl)c(S(=O)(=O)NCc2ccco2)c1)N1CCN(c2ccccc2F)CC1,41,/,.,.,.,.
COc1ccc(/C=C/C(O)=C2/C(=O)NC3(C)CC2c2ccccc2O3)c(OC)c1OC (centres undefined),.,/,.,.,.,.
CCOc1ccc(C2CC(c3ccc(F)cc3)n3ncnc3N2)cc1 (centres undefined),.,.,.,.,.,.
COc1cc(C(=O)NCCC(=O)NCCN2CCOCC2)cc(OC)c1OC,.,/,.,.,.,.
CC1CC(C)CN(CCCn2c(=S)[nH]c3ccccc3c2=O)C1 (centres undefined),.,/,.,.,89,.
